Values after ≈ are worked out from the molar mass of the structure shown.
Columns and labels:
Format in all cases: functional
Settings in all cases: time 18-24 hrs
[1] = system: Streptococcus dysgalactiae; test: Antibacterial activity against Streptococcus dysgalactiae measured after 18 to 24 hrs by microtiter dilution method
In short: (§1)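 Compounds were taken up in 25% DMSO at 64 μg/mL and serially diluted two-fold in water (11 dilutions). Log-phase bacteria grown in MHB were diluted to 10^5-10^6 CFU/mL and mixed 1:1 with the dilutions. Plates were incubated at 37 °C for 18-24 h. MIC was the lowest concentration giving no growth by OD492, averaged over three independent experiments.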

Staphylococcus aureus [2] = test: Antibacterial activity against Staphylococcus aureus ATCC 25923 measured after 18 to 24 hrs by microtiter dilution method; in short: as §1
Streptococcus agalactiae = test: Antibacterial activity against Streptococcus agalactiae measured after 18 to 24 hrs by microtiter dilution method; in short: as §1
Escherichia coli = test: Antibacterial activity against Escherichia coli CICC 10389 measured after 18 to 24 hrs by microtiter dilution method; in short: as §1
Staphylococcus aureus [3] = test: Antibacterial activity against Staphylococcus aureus BNCC 337371 measured after 18 to 24 hrs by microtiter dilution method; in short: as §1
Pasteurella multocida = test: Antibacterial activity against Pasteurella multocida CVCC 1659 measured after 18 to 24 hrs by microtiter dilution method; in short: as §1
[4] = system: Staphylococcus epidermidis; test: Antibacterial activity against Staphylococcus epidermidis ATCC 51625 measured after 18 to 24 hrs by microtiter dilution method; in short: as §1
Enterococcus faecalis = test: Antibacterial activity against Enterococcus faecalis measured after 18 to 24 hrs by microtiter dilution method; in short: as §1

| Compound | MIC [1] [µM] | MIC (Staphylococcus aureus [2]) [µM] | MIC (Streptococcus agalactiae) [µM] | MIC (Escherichia coli) [µM] | MIC (Staphylococcus aureus [3]) [µM] | MIC (Pasteurella multocida) [µM] | MIC [4] [µM] | MIC (Enterococcus faecalis) [µM] |
| --- | --- | --- | --- | --- | --- | --- | --- | --- |
| C=C[C@]1(C)C[C@@H](OC(=O)CSc2nc(C)cc(OCCCC)n2)[C@@]2(C)[C@H](C)CC[C@]3(CCC(=O)[C@H]32)[C@@H](C)[C@@H]1O | 0.45 (≈ 0.251 µg/mL) | 1.79 (≈ 1 µg/mL) | 0.9 (≈ 0.503 µg/mL) | > 57.3 | 3.58 (≈ 2 µg/mL) | > 57.3 | 1.79 (≈ 1 µg/mL) | 57.3 (≈ 32 µg/mL) |
| C=C[C@]1(C)C[C@@H](OC(=O)CSc2nc(C)cc(N(C)C)n2)[C@@]2(C)[C@H](C)CC[C@]3(CCC(=O)[C@H]32)[C@@H](C)[C@@H]1O | 0.12 (≈ 0.0636 µg/mL) | 0.12 (≈ 0.0636 µg/mL) | 0.12 (≈ 0.0636 µg/mL) | > 60.5 | 0.24 (≈ 0.127 µg/mL) | 30.2 (≈ 16 µg/mL) | 0.24 (≈ 0.127 µg/mL) | 15.1 (≈ 8 µg/mL) |
| C=C[C@]1(C)C[C@@H](OC(=O)CSc2nc(C)cc(N(CC)CC)n2)[C@@]2(C)[C@H](C)CC[C@]3(CCC(=O)[C@H]32)[C@@H](C)[C@@H]1O | 0.22 (≈ 0.123 µg/mL) | 0.22 (≈ 0.123 µg/mL) | 0.11 (≈ 0.0614 µg/mL) | > 57.4 | 0.45 (≈ 0.251 µg/mL) | 57.4 (≈ 32 µg/mL) | 0.45 (≈ 0.251 µg/mL) | 28.7 (≈ 16 µg/mL) |
| C=C[C@]1(C)C[C@@H](OC(=O)CSc2nc(C)cc(O)n2)[C@@]2(C)[C@H](C)CC[C@]3(CCC(=O)[C@H]32)[C@@H](C)[C@@H]1O | 0.12 (≈ 0.0603 µg/mL) | 0.25 (≈ 0.126 µg/mL) | 0.12 (≈ 0.0603 µg/mL) | > 63.8 | 0.25 (≈ 0.126 µg/mL) | 7.95 (≈ 4 µg/mL) | 0.25 (≈ 0.126 µg/mL) | 16 (≈ 8.02 µg/mL) |

More lines, now with the values ahead:

| MIC [1] [µM] | MIC (Staphylococcus aureus [2]) [µM] | MIC (Streptococcus agalactiae) [µM] | MIC (Escherichia coli) [µM] | MIC (Staphylococcus aureus [3]) [µM] | MIC (Pasteurella multocida) [µM] | MIC [4] [µM] | MIC (Enterococcus faecalis) [µM] | Compound |
| --- | --- | --- | --- | --- | --- | --- | --- | --- |
| 0.05 (≈ 0.03 µg/mL) | 0.1 (≈ 0.06 µg/mL) | 0.05 (≈ 0.03 µg/mL) | > 53.5 | 0.21 (≈ 0.126 µg/mL) | 26.7 (≈ 16 µg/mL) | 0.21 (≈ 0.126 µg/mL) | 26.7 (≈ 16 µg/mL) | C=C[C@]1(C)C[C@@H](OC(=O)CSc2nc(C)cc(N3CCC[C@H](CO)C3)n2)[C@@]2(C)[C@H](C)CC[C@]3(CCC(=O)[C@H]32)[C@@H](C)[C@@H]1O |
| 0.05 (≈ 0.0285 µg/mL) | 0.11 (≈ 0.0628 µg/mL) | 0.11 (≈ 0.0628 µg/mL) | > 56.1 | 0.11 (≈ 0.0628 µg/mL) | 28.1 (≈ 16 µg/mL) | 0.22 (≈ 0.126 µg/mL) | 14 (≈ 8.01 µg/mL) | C=C[C@]1(C)C[C@@H](OC(=O)CSc2nc(C)cc(N3CCNCC3)n2)[C@@]2(C)[C@H](C)CC[C@]3(CCC(=O)[C@H]32)[C@@H](C)[C@@H]1O |
| 0.43 (≈ 0.251 µg/mL) | 0.43 (≈ 0.251 µg/mL) | 0.11 (≈ 0.0643 µg/mL) | > 54.8 | 0.43 (≈ 0.251 µg/mL) | 54.8 (≈ 32 µg/mL) | 0.43 (≈ 0.251 µg/mL) | 54.8 (≈ 32 µg/mL) | C=C[C@]1(C)C[C@@H](OC(=O)CSc2nc(C)cc(N3CCN(C)CC3)n2)[C@@]2(C)[C@H](C)CC[C@]3(CCC(=O)[C@H]32)[C@@H](C)[C@@H]1O |
| 0.22 (≈ 0.126 µg/mL) | 0.11 (≈ 0.0629 µg/mL) | 0.11 (≈ 0.0629 µg/mL) | > 56 | 0.22 (≈ 0.126 µg/mL) | 14 (≈ 8 µg/mL) | 0.11 (≈ 0.0629 µg/mL) | 28 (≈ 16 µg/mL) | C=C[C@]1(C)C[C@@H](OC(=O)CSc2nc(C)cc(N3CC[C@@H](O)C3)n2)[C@@]2(C)[C@H](C)CC[C@]3(CCC(=O)[C@H]32)[C@@H](C)[C@@H]1O |
| 0.05 (≈ 0.0307 µg/mL) | 0.1 (≈ 0.0614 µg/mL) | 0.05 (≈ 0.0307 µg/mL) | > 52.2 | 0.2 (≈ 0.123 µg/mL) | 52.2 (≈ 32 µg/mL) | 0.2 (≈ 0.123 µg/mL) | 26.1 (≈ 16 µg/mL) | C=C[C@]1(C)C[C@@H](OC(=O)CSc2nc(C)cc(N3CCC(CCO)CC3)n2)[C@@]2(C)[C@H](C)CC[C@]3(CCC(=O)[C@H]32)[C@@H](C)[C@@H]1O |
